Laboratory results: ChEMBL document CHEMBL4118213, “Drug efficacy of novel 3-O-methoxy-4-halo disubstituted 5,7-dimethoxy chromans; evaluated via DNA gyrase inhibition, bacterial cell wall lesion and antibacterial prospective” (Bioorg Med Chem, 2018)
Converted amounts (≈) assume the structure as drawn. The source made the active and inactive calls. The rule behind the calls is not given here.

Assays:
[1] = target: DNA gyrase (Staphylococcus aureus) (UniProt P0A0K8+P20831); assay: Inhibition of Staphylococcus aureus DNA gyrase assessed as reduction in relaxation of pBR322 DNA at 1.5 ug by […] analysis relative to control; assay type: protein-complex assay
Method in brief: (§1)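 pBR322 DNA incubated with S. aureus DNA gyrase with or without compound (1.5 µg) and novobiocin as positive control. Products resolved by gel electrophoresis. IC50 from the dose–response curve; mean of duplicate or triplicate measurements.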

[2] = test system: Corynebacterium diphtheriae; assay: Antibacterial activity against Corynebacterium diphtheriae MTCC 116 assessed as cell wall degradation by measuring dead cells measured every 30 mins up to 180 mins by microscopic method; assay type: functional, organism-based
Method in brief: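 C. diphtheriae was grown overnight in Loeffler medium and examined after treatment. Dead cells/cell debris were estimated every 30 min until whole-culture death. Total and dead cell stains were applied for 1 h in the dark at room temperature, then fluorescence was read at Ex 490/Em 525 and Ex 536/Em 617 nm, in triplicate.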

Erythrocyte [3] = assay: Hemolytic activity in human RBC assessed as mean absorbance (reference value: 0.1868 +/- 0.033); assay type: ADME, cell-based
Method in brief: (§2)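 Human red blood cell membrane stabilization tested at various concentrations (n = 4) in 96-well format, with distilled water taken as 100% hemolysis. Absorbance read-out; IC50 taken from the percentage inhibition versus concentration curve.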

Klebsiella pneumoniae = assay: Antibacterial activity against Klebsiella pneumoniae MTCC 530; assay type: functional
Method in brief: (§3)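 MIC determined against six bacterial strains over a range of concentrations, with 1% DMSO as the untreated control and novobiocin as the standard. Values are averages of n = 5.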

Escherichia coli = assay: Antibacterial activity against Escherichia coli MTCC 443; assay type: functional; method in brief: as §3
Erythrocyte [4] = assay: Hemolytic activity in human RBC assessed as membrane mortification by measuring […] stabilization by absorbance method relative to control; assay type: ADME, cell-based; parameters: concentration or dose not given beside the values; method in brief: as §2
DNA gyrase = DNA gyrase (Staphylococcus aureus, UniProt P0A0K8+P20831); assay: Inhibition of Staphylococcus aureus DNA gyrase assessed as reduction in relaxation of pBR322 DNA by […] analysis; assay type: protein-complex assay; method in brief: as §1
[5] = test system: Corynebacterium diphtheriae; assay: Antibacterial activity against Corynebacterium diphtheriae MTCC 116; assay type: functional; method in brief: as §3
Pseudomonas aeruginosa = assay: Antibacterial activity against Pseudomonas aeruginosa MTCC 424; assay type: functional; method in brief: as §3
Streptococcus pyogenes = assay: Antibacterial activity against Streptococcus pyogenes MTCC 442; assay type: functional; method in brief: as §3
Erythrocyte [6] = assay: Hemolytic activity in human RBC assessed as membrane mortification by absorbance method; assay type: ADME, cell-based; method in brief: as §2
Staphylococcus aureus = assay: Antibacterial activity against Staphylococcus aureus MTCC 96; assay type: functional; method in brief: as §3
[7] = Cytotoxicity against human MCF7 cells assessed as cell viability after 4 hrs by MTT assay relative to control; assay type: cell-based; parameters: concentration or dose not given beside the values; conditions: read-out: Activity
Method in brief: (§4)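 MTT assay on MCF-7 and MCF-10 cells (n = 4), with DMSO as control and doxorubicin as standard. Viability was read at several times after treatment and calculated as mean OD/control OD × 100%.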

[8] = Cytotoxicity against human MCF7 cells assessed as cell viability after 6 hrs by MTT assay relative to control; assay type: cell-based; parameters: concentration or dose not given beside the values; conditions: read-out: Activity; method in brief: as §4
MCF7 = assay: Cytotoxicity against human MCF7 cells after 8 hrs by MTT assay; assay type: cell-based; conditions: for Activity: human, mcf7, 8 h; method in brief: as §4
MCF10 = assay: Cytotoxicity against human MCF10 cells after 8 hrs by MTT assay; assay type: cell-based; conditions: mcf10, 8 h; method in brief: as §4

DNA gyrase (Staphylococcus aureus), sequence (P0A0K8 2-644 limits assumed): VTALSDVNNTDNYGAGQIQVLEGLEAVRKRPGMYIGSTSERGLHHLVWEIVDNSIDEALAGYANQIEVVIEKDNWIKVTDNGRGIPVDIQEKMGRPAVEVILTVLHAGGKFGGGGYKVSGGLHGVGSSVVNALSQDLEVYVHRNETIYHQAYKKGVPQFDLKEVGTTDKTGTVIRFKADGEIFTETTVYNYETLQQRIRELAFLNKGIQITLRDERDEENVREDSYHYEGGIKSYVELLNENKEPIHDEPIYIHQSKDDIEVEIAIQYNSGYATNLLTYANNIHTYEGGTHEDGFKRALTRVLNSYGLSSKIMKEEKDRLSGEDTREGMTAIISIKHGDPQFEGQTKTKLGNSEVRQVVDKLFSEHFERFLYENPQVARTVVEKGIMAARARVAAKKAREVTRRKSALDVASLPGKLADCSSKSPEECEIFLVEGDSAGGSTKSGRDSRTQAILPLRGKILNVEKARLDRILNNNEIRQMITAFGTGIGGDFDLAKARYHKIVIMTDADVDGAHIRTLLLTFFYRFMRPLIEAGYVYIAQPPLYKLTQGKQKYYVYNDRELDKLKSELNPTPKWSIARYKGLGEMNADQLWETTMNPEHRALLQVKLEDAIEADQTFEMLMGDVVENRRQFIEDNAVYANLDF
DNA gyrase (Staphylococcus aureus), sequence (P20831 whole entry partner): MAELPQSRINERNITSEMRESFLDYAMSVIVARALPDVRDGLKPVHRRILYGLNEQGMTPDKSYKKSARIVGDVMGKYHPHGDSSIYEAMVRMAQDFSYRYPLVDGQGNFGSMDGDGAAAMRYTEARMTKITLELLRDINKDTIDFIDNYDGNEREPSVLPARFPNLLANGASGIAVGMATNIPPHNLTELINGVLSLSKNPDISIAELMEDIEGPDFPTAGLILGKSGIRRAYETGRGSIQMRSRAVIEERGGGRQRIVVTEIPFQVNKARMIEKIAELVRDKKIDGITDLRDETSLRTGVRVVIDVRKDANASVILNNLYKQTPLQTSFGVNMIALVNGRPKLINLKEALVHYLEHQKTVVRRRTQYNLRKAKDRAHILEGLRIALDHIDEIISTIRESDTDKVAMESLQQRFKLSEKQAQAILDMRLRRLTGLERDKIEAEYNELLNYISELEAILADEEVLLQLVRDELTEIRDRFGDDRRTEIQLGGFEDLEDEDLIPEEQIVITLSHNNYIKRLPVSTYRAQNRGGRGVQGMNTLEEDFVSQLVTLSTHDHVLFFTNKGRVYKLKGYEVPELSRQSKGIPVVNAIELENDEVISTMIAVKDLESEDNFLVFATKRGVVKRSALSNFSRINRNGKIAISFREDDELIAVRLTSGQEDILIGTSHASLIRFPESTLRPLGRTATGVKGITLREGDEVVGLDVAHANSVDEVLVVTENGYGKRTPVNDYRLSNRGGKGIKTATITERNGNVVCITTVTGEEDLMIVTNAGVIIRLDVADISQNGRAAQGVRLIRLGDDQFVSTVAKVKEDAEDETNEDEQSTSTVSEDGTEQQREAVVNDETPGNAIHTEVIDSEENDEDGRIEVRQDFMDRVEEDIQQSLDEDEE
DNA gyrase, sequence (P0A0K8 whole entry): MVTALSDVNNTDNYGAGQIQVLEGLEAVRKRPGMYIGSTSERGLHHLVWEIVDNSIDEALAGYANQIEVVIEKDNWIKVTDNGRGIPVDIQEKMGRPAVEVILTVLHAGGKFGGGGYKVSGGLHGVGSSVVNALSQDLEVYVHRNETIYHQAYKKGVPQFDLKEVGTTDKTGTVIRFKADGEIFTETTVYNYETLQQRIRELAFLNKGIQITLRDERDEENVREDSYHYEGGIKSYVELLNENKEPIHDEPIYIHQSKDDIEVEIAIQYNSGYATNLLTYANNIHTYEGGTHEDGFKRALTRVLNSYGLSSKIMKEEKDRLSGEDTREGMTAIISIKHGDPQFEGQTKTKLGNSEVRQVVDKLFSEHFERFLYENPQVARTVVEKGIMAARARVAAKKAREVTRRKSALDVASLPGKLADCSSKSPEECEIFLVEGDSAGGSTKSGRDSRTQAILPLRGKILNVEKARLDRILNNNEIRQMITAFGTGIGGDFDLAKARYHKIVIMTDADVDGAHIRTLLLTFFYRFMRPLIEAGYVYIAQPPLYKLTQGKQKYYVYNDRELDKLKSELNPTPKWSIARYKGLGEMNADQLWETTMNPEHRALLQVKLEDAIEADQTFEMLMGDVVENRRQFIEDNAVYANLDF
DNA gyrase, sequence (P20831 whole entry): as the sequence (P20831 whole entry partner) above

| Structure (SMILES) | inhibition [1] [%] | Activity [2] | Activity (Erythrocyte [3]) | MIC (Klebsiella pneumoniae) [µg/mL] | MIC (Escherichia coli) [µg/mL] | Activity (Erythrocyte [4]) [%] | IC50 (DNA gyrase) [nM] | MIC [5] [µg/mL] | MIC (Pseudomonas aeruginosa) [µg/mL] | MIC (Streptococcus pyogenes) [µg/mL] | IC50 (Erythrocyte [6]) [µg/mL] | MIC (Staphylococcus aureus) [µg/mL] | viability at 4 h [7] [%] | viability at 6 h [8] [%] | Activity (MCF7) | Activity (MCF10) | IC50 (MCF7; Homo sapiens, MCF7, 8 h) [nM] |
| --- | --- | --- | --- | --- | --- | --- | --- | --- | --- | --- | --- | --- | --- | --- | --- | --- | --- |
| CO[C@@H]1[C@@H](OC(=O)c2ccc(C)[nH]2)[C@@H](O)[C@H](Oc2ccc3c(O)c(NC(=O)c4ccc(O)c(CC=C(C)C)c4)c(=O)oc3c2Cl)OC1(C)C | 86 |  |  |  |  |  |  |  |  |  |  |  |  |  |  |  |  |
| COc1cc2c(c(O)c1C(C)=O)C(=O)CC(C)(C)O2 | 78 to 94 | Active | 0.3841 | 2.24 (≈ 8.48 µM) | 0.99 (≈ 3.75 µM) | 80.65 | 1.86 to 24 | 1.02 (≈ 3.86 µM) | 1.67 (≈ 6.32 µM) | 3.12 (≈ 11.8 µM) | 1.24 (≈ 4.69 µM) | 1 (≈ 3.78 µM) |  |  |  |  |  |
| COc1cc2c(c(OC)c1C(C)=O)[C@H](O)[C@H](O)C(C)(C)O2 | 78 to 94 | Active | 0.3611 | 3.88 (≈ 13.1 µM) | 4.1 (≈ 13.8 µM) | 80.88 | 1.86 to 24 | 1.28 (≈ 4.32 µM) | 3.01 (≈ 10.2 µM) | 5.02 (≈ 16.9 µM) | 1 (≈ 3.38 µM) | 1.54 (≈ 5.2 µM) |  |  |  |  |  |
| COc1c(Br)c(OC)c(C(C)=O)c2c1C=CC(C)(C)O2 | 78 to 94 | Active | 0.3634 | 1.99 (≈ 5.83 µM) | 2.13 (≈ 6.24 µM) | 86.16 | 1.86 to 24 | 1.08 (≈ 3.17 µM) | 3.12 (≈ 9.14 µM) | 2.04 (≈ 5.98 µM) | 0.124 (≈ 0.364 µM) | 0.99 (≈ 2.9 µM) |  |  |  |  |  |
| COc1ccc2c(c1)c(CC(=O)O)c(C)n2C(=O)c1ccc(Cl)cc1 [INDOMETHACIN] |  |  | 0.3834 |  |  | 85.64 |  |  |  |  | 0.086 (≈ 0.24 µM) |  |  |  |  |  |  |
| COc1cc(O)c2c(c1C(C)=O)OC(C)(C)C=C2 | 78 to 94 | Active | 0.4624 | 0.9 (≈ 3.62 µM) | 0.88 (≈ 3.54 µM) | 90.45 | 7.5 | 0.82 (≈ 3.3 µM) | 1.02 (≈ 4.11 µM) | 1 (≈ 4.03 µM) | 0.0182 (≈ 0.0733 µM) | 0.1 (≈ 0.403 µM) | 20 | 16 | Dose-dependent effect | Non-Toxic |  |
| COc1cc(OC)c2c(c1C(C)=O)OC(C)(C)C(OC)C2Cl (configuration not stated) | 78 to 94 | Active | 0.3659 | 0.96 (≈ 2.92 µM) | 1 (≈ 3.04 µM) | 86.37 | 1.86 to 24 | 0.21 (≈ 0.639 µM) | 1.02 (≈ 3.1 µM) | 1.07 (≈ 3.25 µM) | 0.222 (≈ 0.676 µM) | 0.18 (≈ 0.547 µM) |  |  |  |  |  |
| COc1cc(O)c2c(c1C(C)=O)OC(C)(C)C(OC)C2Cl (configuration not stated) | 90 | Active | 0.4242 | 0.72 (≈ 2.29 µM) | 0.68 (≈ 2.16 µM) | 93.25 | 3.5 | 0.68 (≈ 2.16 µM) | 0.87 (≈ 2.76 µM) | 0.87 (≈ 2.76 µM) | 0.0102 (≈ 0.0324 µM) | 0.08 (≈ 0.254 µM) | 20 | 16 | Dose-dependent effect | Non-Toxic |  |
| COc1cc(OC)c2c(c1C(C)=O)OC(C)(C)[C@H](O)[C@@H]2O | 78 to 94 | Active | 0.3888 | 2.18 (≈ 7.36 µM) | 2.24 (≈ 7.56 µM) | 85.31 | 10 | 0.99 (≈ 3.34 µM) | 4.52 (≈ 15.3 µM) | 2.85 (≈ 9.62 µM) | 0.88 (≈ 2.97 µM) | 0.92 (≈ 3.1 µM) | 20 | 16 | Dose-dependent effect | Non-Toxic |  |
| COc1cc(OC)c2c(c1C(C)=O)OC(C)(C)C(O)C2Br (configuration not stated) | 78 to 94 |  |  |  |  |  | 1.86 to 24 |  |  |  |  |  |  |  |  |  |  |
| COc1cc(OC)c2c(c1C(C)=O)OC(C)(C)[C@@H](O)[C@H]2O | 78 to 94 | Active | 0.4046 | 0.92 (≈ 3.1 µM) | 0.84 (≈ 2.83 µM) | 88.52 | 1.86 to 24 | 0.9 (≈ 3.04 µM) | 1.01 (≈ 3.41 µM) | 1.02 (≈ 3.44 µM) | 0.0094 (≈ 0.0317 µM) | 0.64 (≈ 2.16 µM) |  |  |  |  |  |
| COc1cc(OC)c2c(c1C(C)=O)OC(C)(C)C(OC)C2F (configuration not stated) | 78 to 94 | Active | 0.3947 | 0.76 (≈ 2.43 µM) | 0.92 (≈ 2.95 µM) | 85.15 | 9.5 | 0.92 (≈ 2.95 µM) | 0.94 (≈ 3.01 µM) | 0.94 (≈ 3.01 µM) | 0.0922 (≈ 0.295 µM) | 0.16 (≈ 0.512 µM) | 20 | 16 | Dose-dependent effect | Non-Toxic |  |
| CO[C@@H]1[C@@H](OC(N)=O)[C@@H](O)[C@H](Oc2ccc3c(O)c(NC(=O)c4ccc(O)c(CC=C(C)C)c4)c(=O)oc3c2C)OC1(C)C [NOVOBIOCIN] |  |  |  | 0.5 to 0.75 (≈ 0.816 to 1.22 µM) | 4.94 to 5 (≈ 8.06 to 8.16 µM) |  |  | 1.32 (≈ 2.15 µM) | 1.75 to 100 (≈ 2.86 to 163 µM) | 3.24 (≈ 5.29 µM) |  | 0.78 to 0.92 (≈ 1.27 to 1.5 µM) |  |  |  |  |  |
| COc1cc(OS(=O)(=O)C(F)(F)F)c2c(c1C(C)=O)OC(C)(C)C=C2 | 94 | Active | 0.4852 | 0.64 (≈ 1.68 µM) | 0.64 (≈ 1.68 µM) | 98.84 | 2.5 | 0.04 (≈ 0.105 µM) | 0.84 (≈ 2.21 µM) | 0.83 (≈ 2.18 µM) | 0.0012 (≈ 0.00316 µM) | 0.02 (≈ 0.0526 µM) | 20 | 16 |  | Non-Toxic | 10 |
